In ChEMBL document CHEMBL1795283, “Dihydro-β-agarofuran sesquiterpenes isolated from Celastrus vulcanicola as potential anti-Mycobacterium tuberculosis multidrug-resistant agents” (2011) one finds MIC data, which are given here for 26 compounds.

Broadly, the MIC is the least concentration at which growth counts as inhibited. Read a low MIC as greater potency.

The subject of assay [1] is Mycobacterium tuberculosis. In words: Antimycobacterial activity against Mycobacterium tuberculosis H37Rv after 24 hrs by tetrazolium microplate assay. It counts as functional. The method, boiled down:
(§1)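 TEMA broth microdilution; inoculum from 20–30-day-old slant growth suspended in Tween 80/0.2% BSA, adjusted to McFarland No. 1, final ca. 1.2 × 10⁶ CFU/mL. Compound mixed 1:1 with inoculum, DMSO solvent control; sealed plates incubated 37 °C 5 days, then MTT/Tween 80 added, 24 h 37 °C; yellow-to-purple colour change read. MIC = lowest concentration giving 100% inhibition; means of 3 or 4 replicates.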

In assay [2] the test system is Mycobacterium tuberculosis. In words: Antimycobacterial activity against Mycobacterium tuberculosis isolate 02TBDM039EP097 after 24 hrs by tetrazolium microplate assay. The following applies: isolate 02TBDM039EP097, 24 h. It counts as functional. In outline: as §1

Molecules are shown by their SMILES. In brackets after ≈: the same amount, converted by molar mass.

Consider `CC(=O)O[C@H]1CC[C@@H](C)[C@]23OC(C)(C)[C@H](C[C@H](OC(=O)/C=C/c4ccccc4)[C@]12C)[C@H]3O`, for which the MIC is more than 25 µg/mL in assay [1] and 25 µg/mL (≈ 56.5 µM) in assay [2].

On to `CC(=O)O[C@H]1[C@@H]2[C@@H](OC(=O)c3ccccc3)[C@@]3(OC2(C)C)[C@](C)([C@H]1OC(=O)c1ccccc1)[C@@H](OC(C)=O)[C@@H](O)C[C@]3(C)O`, for which the MIC in assay [1] and in assay [2] was more than 25 µg/mL throughout.

As for `CC(=O)O[C@H]1CC[C@@H](C)[C@@]23C[C@@H](C[C@H](OC(=O)/C=C/c4ccccc4)[C@]12C)C(C)(C)O3`, the MIC in assay [1] and in assay [2] was more than 25 µg/mL in each case.

As for `NNC(=O)c1ccncc1` [ISONIAZID], the MIC in assay [1] stood at 0.125 µg/mL (≈ 0.911 µM); in assay [2] it was 4 µg/mL (≈ 29.2 µM).

As for `CC(=O)O[C@H]1[C@@H](O)C[C@](C)(O)[C@]23OC(C)(C)[C@H]([C@H](OC(=O)/C=C/c4ccccc4)[C@H](OC(=O)c4ccccc4)[C@]12C)[C@H]3O`, the MIC in assay [1] and in assay [2] was more than 25 µg/mL each time.

As for `CC(=O)O[C@H]1[C@@H]2[C@@H](OC(C)=O)[C@@]3(OC2(C)C)[C@@](C)([C@@H](OC(C)=O)CC[C@]3(C)O)[C@H]1OC(C)=O`, the MIC in assay [1] and in assay [2] was more than 25 µg/mL in each case.

For the compound `CC(=O)O[C@H]1CC[C@](C)(O)[C@]23OC(C)(C)[C@H]([C@H](OC(=O)/C=C/c4ccccc4)[C@H](OC(=O)c4ccccc4)[C@]12C)[C@H]3OC(C)=O`, the figures for the MIC in assay [1] and in assay [2] were more than 25 µg/mL and 12.5 µg/mL (≈ 20.1 µM), respectively.

As for `CC(=O)O[C@H]1CC[C@](C)(O)[C@]23OC(C)(C)[C@H]([C@H](O)[C@H](OC(=O)c4ccccc4)[C@]12C)[C@H]3OC(C)=O`, the MIC in assay [1] and in assay [2] was more than 25 µg/mL throughout.

Take `CO[C@H]1/C=C/O[C@@]2(C)Oc3c(C)c(O)c4c(O)c(c(/C=N/N5CCN(C)CC5)c(O)c4c3C2=O)NC(=O)/C(C)=C\C=C\[C@H](C)[C@H](O)[C@@H](C)[C@@H](O)[C@@H](C)[C@H](OC(C)=O)[C@@H]1C` [RIFAMPIN]: the MIC in assay [1] was 0.063 µg/mL (≈ 0.0766 µM); in assay [2], more than 16 µg/mL.

For `CC(=O)O[C@H]1CC[C@@H](C)[C@]23OC(C)(C)[C@H](C[C@H](OC(=O)/C=C/c4ccccc4)[C@]12C)[C@H]3OC(C)=O`, the MIC in assay [1] is more than 25 µg/mL; in assay [2] it was 12.5 µg/mL (≈ 25.8 µM).

For `CC(=O)O[C@H]1[C@@H]2[C@@H](O)[C@]3(OC2(C)C)[C@H](C)CC[C@H](OC(C)=O)[C@@]3(C)[C@H]1OC(=O)c1ccccc1`, the minimum inhibitory concentration (MIC) in assay [1] and in assay [2] was more than 25 µg/mL each time.

On to `CC(=O)O[C@H]1[C@@H]2[C@@H](OC(C)=O)[C@@]3(OC2(C)C)[C@@](C)([C@@H](OC(C)=O)CC[C@]3(C)O)[C@H]1O`, for which the MIC in assay [1] and in assay [2] was more than 25 µg/mL in each case.

Take `CC(=O)O[C@H]1[C@@H]2[C@@H](OC(=O)c3cccnc3)[C@]3(OC2(C)C)[C@H](C)CC[C@H](OC(C)=O)[C@@]3(C)[C@H]1OC(=O)c1ccccc1`: the results for the minimal inhibitory concentration (MIC) in assay [1] and in assay [2] were more than 25 µg/mL and 25 µg/mL (≈ 43.1 µM), respectively.

Consider `CC1(C)O[C@]23[C@H](O)[C@H]1[C@H](O)[C@H](O)[C@]2(C)[C@@H](O)CC[C@]3(C)O`, for which the minimal inhibitory concentration (MIC) in assay [1] and in assay [2] was more than 25 µg/mL each time.

Regarding `CC(=O)O[C@H]1[C@@H]2[C@@H](O)[C@@]3(OC2(C)C)[C@@](C)([C@@H](OC(C)=O)CC[C@]3(C)O)[C@H]1O`, the MIC in assay [1] and in assay [2] was more than 25 µg/mL in each case.

Take `CC(=O)O[C@@H]1[C@@H]2[C@@H](OC(=O)c3cccnc3)[C@@]3(OC2(C)C)[C@@](C)([C@@H](OC(C)=O)CC[C@]3(C)O)[C@H]1OC(=O)c1ccccc1`: the minimum inhibitory concentration (MIC) in assay [1] and in assay [2] was more than 25 µg/mL in each case.

For `CC(=O)O[C@H]1CC[C@@H](C)[C@]23OC(C)(C)[C@H]([C@H](OC(=O)/C=C/c4ccccc4)[C@H](OC(=O)c4ccccc4)[C@]12C)[C@H]3O`, the MIC in assay [1] is more than 25 µg/mL; in assay [2], 12.5 µg/mL (≈ 22.2 µM).

`CC(=O)O[C@H]1CC[C@@H](C)[C@]23OC(C)(C)[C@H]([C@H](OC(=O)/C=C\c4ccccc4)[C@H](OC(=O)c4ccccc4)[C@]12C)[C@H]3O`: the MIC in assay [1] is more than 25 µg/mL; in assay [2] it was 25 µg/mL (≈ 44.4 µM).

`CC(=O)O[C@@H]1[C@@H]2[C@@H](OC(=O)c3ccccc3)[C@@]3(OC2(C)C)[C@@](C)([C@@H](OC(C)=O)CC[C@]3(C)O)[C@H]1OC(=O)c1ccccc1`: the MIC in assay [1] is more than 25 µg/mL; in assay [2], 12.5 µg/mL (≈ 21 µM).

Consider `CC(=O)O[C@H]1CC[C@](C)(O)[C@]23OC(C)(C)[C@H]([C@H](OC(=O)/C=C/c4ccccc4)[C@H](OC(=O)c4ccccc4)[C@]12C)[C@H]3O`, for which the figures for the minimal inhibitory concentration (MIC) in assay [1] and in assay [2] were more than 25 µg/mL and 12.5 µg/mL (≈ 21.6 µM), respectively.

For the compound `CC(=O)O[C@H]1[C@@H]2[C@@H](OC(=O)c3ccccc3)[C@@]3(OC2(C)C)[C@@](C)([C@@H](OC(C)=O)CC[C@]3(C)O)[C@H]1OC(=O)c1ccccc1`, the MIC in assay [1] and in assay [2] was more than 25 µg/mL in each case.

For the compound `CC(=O)O[C@H]1CC[C@](C)(O)[C@]23OC(C)(C)[C@H]([C@H](OC(=O)/C=C\c4ccccc4)[C@H](OC(=O)c4ccccc4)[C@]12C)[C@H]3O`, the MIC in assay [1] and in assay [2] was more than 25 µg/mL throughout.

Regarding `CC(=O)O[C@H]1CC[C@](C)(O)[C@]23OC(C)(C)[C@H]([C@H](O)[C@H](OC(=O)c4ccccc4)[C@]12C)[C@H]3O` [REISSANTIN D], the minimum inhibitory concentration (MIC) in assay [1] and in assay [2] was more than 25 µg/mL in each case.

With `CC(=O)O[C@H]1[C@@H]2[C@@H](OC(=O)c3cccnc3)[C@@]3(OC2(C)C)[C@@](C)([C@@H](OC(C)=O)CC[C@]3(C)O)[C@H]1OC(=O)c1ccccc1`, the MIC in assay [1] and in assay [2] was more than 25 µg/mL each time.

Turning to `CC(=O)O[C@H]1CC[C@](C)(O)[C@]23OC(C)(C)[C@H]([C@H](OC(=O)[C@H](O)[C@@H](O)c4ccccc4)[C@H](OC(=O)c4ccccc4)[C@]12C)[C@H]3O`, the MIC in assay [1] and in assay [2] was more than 25 µg/mL each time.

For the compound `CC(=O)O[C@H]1CC[C@@H](C)[C@]23OC(C)(C)[C@H](C[C@H](OC(=O)c4ccccc4)[C@]12C)[C@H]3OC(=O)c1ccccc1`, the MIC is more than 25 µg/mL in assay [1] and 6.2 µg/mL (≈ 11.9 µM) in assay [2].
